Rows were chosen to be rich in hits. Some 0.98% of all compounds tested hit in one or more screens of this group.
Rtt109 Vps75: inhibitors of Candida albicans Rtt109/Vps75 histone acetyltransferase; Q5AAJ8; inhibition, % at 34.9 µM; purified Rtt109/Vps75, ThioGlo CoA-SH fluorescence, 4 h; 330,000 compounds, 0.16% hits;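 active means inhibition of at least 50% in every replicate; inconclusive means best replicate reaches 50% inhibition but some replicates fall short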
Target sequence (Q5AAJ8 whole entry, looked up): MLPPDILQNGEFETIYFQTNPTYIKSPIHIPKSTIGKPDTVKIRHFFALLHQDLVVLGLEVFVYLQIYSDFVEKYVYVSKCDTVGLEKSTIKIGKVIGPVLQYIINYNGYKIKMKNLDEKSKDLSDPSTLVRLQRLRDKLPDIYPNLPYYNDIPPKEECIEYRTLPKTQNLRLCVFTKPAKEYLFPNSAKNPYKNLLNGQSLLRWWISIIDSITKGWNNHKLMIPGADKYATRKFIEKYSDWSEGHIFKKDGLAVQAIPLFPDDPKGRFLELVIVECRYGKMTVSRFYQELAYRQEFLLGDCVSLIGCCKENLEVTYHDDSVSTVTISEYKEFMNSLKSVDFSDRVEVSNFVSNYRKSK
ERAP1 HTS inh: ERAP1 (human) enzyme inhibition; recombinant ERAP1, Leu-AMC fluorescence, 60 min; 340,000 compounds, 0.15% hits; inhibition, % at 10.7 µM;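 active means mean replicate inhibition of at least 30%, or all replicates individually reaching that 30% level; inactive means mean below 30% and not every replicate reaching it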
PGC1a acetyl inh: lowers PGC1a acetylation signal in U2OS cells. AlphaScreen anti-acetyl-lysine; with virally co-expressed GCN5 acetyltransferase. inhibition, % at 15.6 µM. 350,000 compounds, 0.17% hits;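 active means every replicate shows inhibition of at least 40%; inconclusive means mean inhibition at least 40% but some replicate below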
C2C12 statin: protects C2C12 myotubes from simvastatin toxicity; ATP luminescence, 48 h; scaled: DMSO 0, geranylgeraniol control 100; rescue of ATP level, % at 7.49 µM; 330,000 compounds, 0.78% hits;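 active means mean ATP rescue above about 67%, or every replicate alone reaching that limit, limit read from the data, passing the limit was not always enough; inconclusive means no clear call, values can overlap the other calls; inactive means mean under the limit and some replicate under it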;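 further: myotubes were challenged with 10 µM simvastatin during compound exposure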
S100A4 inh HTS: blocks human S100A4 binding to myosin IIA peptide; inhibition, % at 10.7 µM; AID 652163; 360,000 compounds, 0.14% hits; S100A4/TAMRA-MyoIIA peptide fluorescence polarization;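 active means mean inhibition of at least 70% across replicates, with every replicate also reaching that level; inconclusive means mean inhibition reaches 70% but some replicates fall short; inactive means mean inhibition below 70%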
Target sequence (P26447 whole entry, looked up): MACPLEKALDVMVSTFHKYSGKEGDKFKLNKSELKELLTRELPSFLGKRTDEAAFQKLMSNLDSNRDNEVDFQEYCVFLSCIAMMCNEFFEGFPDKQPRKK
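Material: S100A4 monomer protein | Medium: HEPES pH 7.2 with CaCl2, KCl, NaCl, DTT, Triton | Reagent: Labelled myosin peptide probe, 5 nM | Doses: One dose per compound | Times: 5 min incubation before reading | Benchmarks: Neutral control DMSO, positive control TFP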
Of the large screens only hits and unclear results are named; the others gave an inactive call.

O=C(C[C@@H]1C=C[C@H](NC(=O)CCN2CCCCC2)[C@@H](CO)O1)Nc1nccs1	none (no result: Rtt109 Vps75)
CCOC(=O)CNC(=O)OC1CCN2Cc3ccccc3N=C12 (stereo not drawn)	PGC1a acetyl inh 78
NC(=O)[C@H]1[C@@H]2C(=O)O[C@@H](c3ccccc3)[C@@H](c3ccccc3)N2[C@@H](c2ccccc2OCCO)[C@]12C(=O)Nc1ccc(C#CC3(O)CCCCCC3)cc12	none (no result: Rtt109 Vps75, C2C12 statin)
Nc1c(C(=O)c2ccccc2)oc2ccc(Br)cc12	none (no result: ERAP1 HTS inh, S100A4 inh HTS)
COc1ccc(CNC(=O)C[C@@H]2CC[C@@H](NC(=O)CN(C)C)[C@H](CO)O2)cc1	none (no result: Rtt109 Vps75)
CC(C)C(C(=O)Nc1cccnc1)N1C(=O)c2ccccc2C1=O (stereo not drawn)	Rtt109 Vps75 53 (no result: ERAP1 HTS inh, S100A4 inh HTS)
Cc1ccccc1OCC(=O)NCC(=O)OCC(=O)c1ccc([N+](=O)[O-])cc1	Rtt109 Vps75 130
Cc1ccc2c(c1)N(S(=O)(=O)c1ccc(F)cc1)C(C(C)(C)C)CO2 (stereo not drawn)	none (no result: ERAP1 HTS inh, S100A4 inh HTS)
C=CCOc1ccc(Br)cc1/C=N/O	C2C12 statin 126 (no result: ERAP1 HTS inh, S100A4 inh HTS)
Cc1ccccc1NC1=C(Cl)C(=O)N(C2CCCCC2)C1=O	none (no result: ERAP1 HTS inh, PGC1a acetyl inh, C2C12 statin, S100A4 inh HTS)
Cn1c(/N=C/c2c(O)ccc3ccccc23)nc2ccccc21	C2C12 statin 75.2 (no result: ERAP1 HTS inh, S100A4 inh HTS)
Cc1ccc(NC(=O)C2C(c3ccccc3)C2(Cl)Cl)c(C)c1 (stereo not drawn)	PGC1a acetyl inh 71 (no result: ERAP1 HTS inh, S100A4 inh HTS)
CCCNC(=O)Nc1ccc2c(c1)C(=O)N(C)[C@@H]1CC[C@@H](CC(=O)O)O[C@@H]1CO2	none (no result: Rtt109 Vps75, ERAP1 HTS inh, S100A4 inh HTS)
COc1ccc(C2=NN(CCC(=O)NC3CCCCCC3)C(=O)CC2)cc1	none
Cc1ccc(C(=O)n2nc(-c3ccco3)nc2N)cc1	C2C12 statin 81 (no result: ERAP1 HTS inh, S100A4 inh HTS)
C[C@H](CO)N1C[C@H](C)[C@@H](CN(C)C(=O)CC2CC2)Oc2ncc(-c3ccc(C#N)cc3)cc2C1=O	none (no result: Rtt109 Vps75)
CCN(CC)CCNc1nc2ccccc2n1C	none (no result: ERAP1 HTS inh, S100A4 inh HTS)
CCc1c(C)nc(N2CCN(c3ccccc3)CC2)[nH]c1=O	none
COc1cccc(C(=O)NNC(=O)c2ccccc2)c1	none
C[C@@H]1CN([C@H](C)CO)C(=O)c2cccc(N(C)C)c2O[C@H]1CN(C)Cc1ccccc1	none (no result: Rtt109 Vps75)
COc1cc(/C=C2\SC(=S)N(NS(=O)(=O)c3ccccc3)C2=O)cc(OC)c1OC	none
COc1cccc(C(=O)NNC(=O)C2CC(C)=C(C)CC2C(=O)O)c1 (stereo not drawn)	C2C12 statin 98.5 (no result: ERAP1 HTS inh, S100A4 inh HTS)
OC(CC1CC12c1ccccc1-c1ncccc12)(c1ccccc1)c1ccccc1 (stereo not drawn)	none (no result: ERAP1 HTS inh, S100A4 inh HTS)
O=C1C(c2ccc(F)cc2)N(C2CCCCC2)C(=O)CN1C1CCCC1 (stereo not drawn)	none (no result: ERAP1 HTS inh, S100A4 inh HTS)
Cc1ccccc1N(CC(=O)NC1CCCC1)C(=O)CS(=O)CC(=O)Nc1ccc2c(c1)OCO2 (stereo not drawn)	C2C12 statin 127 (no result: ERAP1 HTS inh, S100A4 inh HTS)
CN(C)N1C(=O)CC(C)(c2ccc([N+](=O)[O-])cc2)C1=O (stereo not drawn)	C2C12 statin 114
Cc1ccc(-c2nnn(CC(=O)N(c3ccc(F)cc3)C(C(=O)NC(C)(C)C)c3ccco3)n2)o1 (stereo not drawn)	C2C12 statin 83 (no result: ERAP1 HTS inh, S100A4 inh HTS)
CS(=O)(=O)Nc1ccc(C(=O)N2CCN(c3ccccc3)CC2)cc1	C2C12 statin 115
CO[C@H](CN(C)S(=O)(=O)c1cn(C)cn1)[C@H](C)CN(C(=O)Nc1ccc(C(F)(F)F)cc1)[C@H](C)CO	none (no result: Rtt109 Vps75)
OCCC1CN(Cc2ccc3c(c2)CCO3)CCN1Cc1ccc(F)cc1 (stereo not drawn)	S100A4 inh HTS 73.6 (no result: PGC1a acetyl inh, C2C12 statin)
COc1cccc(CN2CC3(CCN(Cc4ccccn4)CC3)c3c([nH]c4cc(OC)ccc34)[C@H]2CO)c1	none (no result: Rtt109 Vps75, C2C12 statin)
Cc1ccc2c(c1)S/C(=C/c1ccc[n+](C)c1)N2CCO	ERAP1 HTS inh 52 (no result: C2C12 statin)
C=CCOC(=O)[C@H]1[C@@H]2C(=O)O[C@@H](c3ccccc3)[C@@H](c3ccccc3)N2[C@@H](c2ccc(OCCOC(=O)[C@H]3C[C@H]4C(=O)N[C@@H](Cc5ccccc5)C(=O)N4[C@H]3c3ccc(O)cc3)cc2)[C@]12C(=O)Nc1ccc(I)cc12	none (no result: Rtt109 Vps75, PGC1a acetyl inh, C2C12 statin)
CCOC(=O)C(=O)/C(=C\N(C)C)c1onc(-c2c(Cl)cccc2Cl)c1C(=O)OC	C2C12 statin 84.8 (no result: ERAP1 HTS inh, S100A4 inh HTS)
Cc1ccc(-c2nnn(CC(=O)N(c3ccc(F)cc3)C(C(=O)NC3CCCC3)c3ccco3)n2)o1 (stereo not drawn)	none (no result: C2C12 statin)
C[C@H]1CCCCO[C@H](CN(C)C(=O)Nc2ccc(F)cc2)[C@@H](C)CN([C@@H](C)CO)C(=O)c2cc(NS(=O)(=O)c3cn(C)cn3)ccc2O1	none (no result: Rtt109 Vps75, C2C12 statin)
CCCn1cc(SCC(=O)NC2CCCC2)c2ccccc21	none (no result: C2C12 statin)
Nc1nc(-c2ccco2)nn1C(=O)CCc1ccccc1	C2C12 statin 113 (no result: ERAP1 HTS inh, S100A4 inh HTS)
CC=Cc1ccc2n(c1=O)C[C@@H]1[C@@H](CO)[C@H](C(=O)N3CCc4ccccc4C3)[C@H]2N1Cc1ccncc1 (mixture of isomers)	none (no result: Rtt109 Vps75)
COc1ccc(NC(=O)Cn2cc(C#N)c3ccccc32)cc1	none (no result: C2C12 statin)
COc1ccc(/C=C2/SC(=O)N(NS(=O)(=O)c3ccccc3)C2=S)cc1OC	Rtt109 Vps75 79
C[C@H]1CN([C@@H](C)CO)C(=O)c2cc(NS(=O)(=O)c3ccc(F)cc3)ccc2O[C@@H]1CN(C)S(=O)(=O)c1cccs1	C2C12 statin 81 (no result: Rtt109 Vps75)
Cc1ccc2c(c1)NC(C(C)(C)C)CO2 (stereo not drawn)	C2C12 statin 115 (no result: ERAP1 HTS inh, S100A4 inh HTS)

Compound activity (PubChem BioAssay)
